Test results: publication PMC4180220 (Drug metabolism letters, 2012)
pIC50: −log10 of the molar value. “Also recorded” adds a separate entry of the source. Read-outs that look alike come from different tables or passages of the source.

Tests used:
Assay type in all cases: biochemical
P450 1A1 [1] = molecular target: T1, P450 1A1 (Homo sapiens, UniProt P04798); test: Ethoxyresorufin O-deethylation
T1 sequence (P04798 1-512): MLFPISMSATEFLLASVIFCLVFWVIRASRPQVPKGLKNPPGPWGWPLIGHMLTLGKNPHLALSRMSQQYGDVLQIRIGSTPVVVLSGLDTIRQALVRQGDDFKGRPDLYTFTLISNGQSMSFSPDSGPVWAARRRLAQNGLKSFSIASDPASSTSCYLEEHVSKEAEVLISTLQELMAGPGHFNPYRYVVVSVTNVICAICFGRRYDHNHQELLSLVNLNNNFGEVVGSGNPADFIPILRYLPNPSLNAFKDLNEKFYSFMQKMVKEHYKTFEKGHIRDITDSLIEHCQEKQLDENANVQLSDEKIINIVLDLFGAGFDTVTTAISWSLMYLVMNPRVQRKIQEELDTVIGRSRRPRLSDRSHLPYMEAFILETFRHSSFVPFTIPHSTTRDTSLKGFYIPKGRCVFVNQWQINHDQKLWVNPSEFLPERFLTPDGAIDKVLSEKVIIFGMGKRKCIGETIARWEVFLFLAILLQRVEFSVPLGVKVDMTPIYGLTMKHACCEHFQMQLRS

human P450 1A2 = molecular target: T2, human P450 1A2 (Homo sapiens, UniProt P05177); test: Methoxyresorufin O-demethylation
T2 sequence (P05177 1-516): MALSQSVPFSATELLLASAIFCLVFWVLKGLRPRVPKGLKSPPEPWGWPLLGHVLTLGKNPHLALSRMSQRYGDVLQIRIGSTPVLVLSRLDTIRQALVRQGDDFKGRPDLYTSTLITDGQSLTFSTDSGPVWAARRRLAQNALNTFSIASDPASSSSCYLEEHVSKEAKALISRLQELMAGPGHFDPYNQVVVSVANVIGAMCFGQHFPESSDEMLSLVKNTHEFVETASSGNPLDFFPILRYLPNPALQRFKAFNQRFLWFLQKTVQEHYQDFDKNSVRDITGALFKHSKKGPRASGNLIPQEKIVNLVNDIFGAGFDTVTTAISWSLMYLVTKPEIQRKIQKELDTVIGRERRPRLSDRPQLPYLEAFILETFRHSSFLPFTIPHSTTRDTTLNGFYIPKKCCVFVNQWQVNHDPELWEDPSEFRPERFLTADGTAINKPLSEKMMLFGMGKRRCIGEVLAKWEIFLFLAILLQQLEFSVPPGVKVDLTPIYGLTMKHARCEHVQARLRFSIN

human P450 2A6 = molecular target: T3, human P450 2A6 (Homo sapiens, UniProt P11509); test: Coumarin 7-hydroxylation inhibition assay
T3 sequence (P11509 1-494): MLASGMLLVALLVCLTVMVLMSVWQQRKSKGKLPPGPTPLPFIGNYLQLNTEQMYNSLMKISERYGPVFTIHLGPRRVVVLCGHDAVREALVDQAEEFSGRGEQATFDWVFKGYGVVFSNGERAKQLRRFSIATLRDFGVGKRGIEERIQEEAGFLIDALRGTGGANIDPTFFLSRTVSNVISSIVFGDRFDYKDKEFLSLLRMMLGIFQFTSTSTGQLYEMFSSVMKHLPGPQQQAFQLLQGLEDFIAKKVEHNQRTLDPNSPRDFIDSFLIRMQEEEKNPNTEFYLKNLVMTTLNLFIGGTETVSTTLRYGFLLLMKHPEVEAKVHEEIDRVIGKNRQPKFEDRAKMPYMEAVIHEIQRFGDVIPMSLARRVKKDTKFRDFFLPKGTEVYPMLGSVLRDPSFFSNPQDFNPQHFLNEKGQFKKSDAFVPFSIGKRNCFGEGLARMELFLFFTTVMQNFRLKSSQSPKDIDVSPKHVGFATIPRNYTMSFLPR

rat P4502B1 = molecular target: T4, rat P4502B1 (Rattus norvegicus, UniProt P00176); test: Pentoxyresorufin O-depentylation
T4 sequence (P00176 1-491): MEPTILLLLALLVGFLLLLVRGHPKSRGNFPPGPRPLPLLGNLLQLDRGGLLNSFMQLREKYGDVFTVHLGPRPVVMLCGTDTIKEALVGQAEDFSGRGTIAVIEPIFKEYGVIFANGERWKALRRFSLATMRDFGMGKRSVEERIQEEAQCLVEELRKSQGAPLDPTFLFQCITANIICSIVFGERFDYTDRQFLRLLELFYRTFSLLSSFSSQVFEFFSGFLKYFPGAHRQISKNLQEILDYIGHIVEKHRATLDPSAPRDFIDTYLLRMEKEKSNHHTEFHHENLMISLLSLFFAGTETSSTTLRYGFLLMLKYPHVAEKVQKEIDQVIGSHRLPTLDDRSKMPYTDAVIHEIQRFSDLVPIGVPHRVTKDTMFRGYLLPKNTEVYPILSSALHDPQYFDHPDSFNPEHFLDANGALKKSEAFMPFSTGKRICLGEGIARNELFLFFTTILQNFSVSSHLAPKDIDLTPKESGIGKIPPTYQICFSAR
Method in brief: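 Rat P450 2B1 supersomes (5 nM final) and resorufin pentyl ether (5 μM final) in 0.1 M potassium phosphate pH 7.6 with MgCl2; test compound in DMSO. Started with NADPH regenerating system (NADP+, glucose-6-phosphate, G6P dehydrogenase), 37°C. Resorufin fluorescence (535/585 nm) progress curves fit second-order; linear coefficient taken as activity.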

P450 1A1 [2] = molecular target: T1, P450 1A1; test: Mechanism-based inhibition of P450 1A1; conditions: NADPH-dependency assay
Method in brief: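 Human P450 1A1 supersomes (5 nM final) pre-incubated 5 min at 37°C with the test compound at varied concentrations in 0.1 M potassium phosphate pH 7.6 with MgCl2, with or without NADPH regenerating system. Reaction started with resorufin ethyl ether (5 μM final) plus buffer or the regenerating system. Resorufin formation followed at 535 nm ex/585 nm em, 37°C; DMSO controls.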

[3] = compounds of this study, log conversion of the IC50
[4] = read-out: IC50 2A6, human P450 2A6 supersomes, coumarin 5 μM, Dixon plot

SMILES | Actual (EL) logIC50 (9-logIC50), P450 1A1 (P450 1A1 [1]; [3]) | Actual (EL) logIC50 (9-logIC50), P450 1A2 (human P450 1A2; [3]) | pIC50 (human P450 2A6; [4]) | further results
O=c1cc(-c2ccccc2O)oc2ccccc12 [2′-HF, reference compound] | 4.7518 | 5.0273 | < 4.30 | 
C#CCOc1ccccc1-c1cc(=O)c2ccccc2o1 [2′-PF, 2′-flavone propargyl ether] | 6.2518 | 5.8894 | < 5.00 | Inhibition of P450 2B1 (in words) (rat P4502B1): inhibited
O=c1cc(-c2cccc(O)c2)oc2ccccc12 [3′-HF, reference compound] | 5.3010 | 5.0353 | < 4.30 | 
C#CCOc1cccc(-c2cc(=O)c3ccccc3o2)c1 [3′-PF, 3′-flavone propargyl ether] | 7.6990 | 6.1739 | < 5.00 | Mechanism-based inhibition of P450 1A1 (in words) (P450 1A1 [2]): ability to cause mechanism-based inhibition; also recorded: exhibited mechanism-based inhibition
O=c1cc(-c2ccc(O)cc2)oc2ccccc12 [4′-HF, reference compound] | 4.7378 | 5.1858 | < 4.30 | 
C#CCOc1ccc(-c2cc(=O)c3ccccc3o2)cc1 [4′-PF, 4′-flavone propargyl ether] | 6.1871 | 5.8962 | < 5.00 | 
O=c1cc(-c2ccccc2)oc2cccc(O)c12 [Compound 5-HF, 5-hydroxy flavone, reference compound] |  |  |  | pIC50 (rat P4502B1): < 4.30; pIC50 (human P450 2A6): < 4.30
C#CCOc1cccc2oc(-c3ccccc3)cc(=O)c12 [Compound 5-PF, 5-flavone propargyl ether] | 5.7959 | 6.4202 | < 5.00 | 
O=c1cc(-c2ccccc2)oc2ccc(O)cc12 [Compound 6-HF, reference compound] | 4.9080 | 5.1599 | < 4.30 | 
C#CCOc1ccc2oc(-c3ccccc3)cc(=O)c2c1 [Compound 6-PF, 6-flavone propargyl ether] | 6.4318 |  | < 5.00 | 
C#CCOc1ccc2c(c1)C(=O)CC(c1ccccc1)O2 (centres unmarked) [Compound 6-PFN, 6-flavanone propargyl ether] |  |  |  | Actual (EL) logIC50 (9-logIC50), P450 1A1 (P450 1A1 [1]): 5.2388; pIC50 (P450 1A1 [1]): 5.24; pIC50 (human P450 1A2): < 5.00; Inhibition of P450 1A2 (in words) (human P450 1A2): did not show inhibition; Inhibition of P450 2B1 (in words) (rat P4502B1): inhibited; pIC50 (human P450 2A6): < 5.00
O=c1cc(-c2ccccc2)oc2cc(O)ccc12 [Compound 7-HF, 7-hydroxy flavone, reference compound] |  |  |  | pIC50 (P450 1A1 [1]): 5.17; pIC50 (human P450 1A2): 5.59; pIC50 (rat P4502B1): < 4.30; pIC50 (human P450 2A6): < 4.30; Mechanism-based inhibition of P450 1A1 (in words) (P450 1A1 [2]): exhibited mechanism-based inhibition
C#CCOc1ccc2c(=O)cc(-c3ccccc3)oc2c1 [Compound 7-PF, 7-flavone propargyl ether] |  |  | < 5.00 | 
C#CCOc1ccc2c(c1)OC(c1ccccc1)CC2=O (centres unmarked) [Compound 7-PFN, 7-flavanone propargyl ether] |  |  |  | Actual (EL) logIC50 (9-logIC50), P450 1A1 (P450 1A1 [1]): 5.2233; pIC50 (P450 1A1 [1]): 5.22; Actual (EL) logIC50 (9-logIC50), P450 1A2 (human P450 1A2): 6.0132; pIC50 (human P450 1A2): 6.01; pIC50 (human P450 2A6): < 5.00
